From the EternaBench riboswitch data

Test system: MS2 coat protein
Experiment: apparent Kd, MS2 coat protein; higher = weaker binding; RNA-MaP array
In short: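 Designed RNAs were produced on an Illumina sequencing chip by transcription of sequenced DNA templates. Binding to fluorescently labeled MS2 coat protein (1.5 nM to 3 μM) was measured at room temperature with or without input ligand. The apparent Kd is the median of per-cluster binding-curve fits. Designs were excluded when measured on fewer than 10 clusters.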

[1] = designed as: OFF switch for flavin mononucleotide, no ligand
[2] = ligand present: flavin mononucleotide, designed as: OFF switch for flavin mononucleotide
[3] = designed as: OFF switch for theophylline, no ligand
[4] = ligand present: theophylline, designed as: OFF switch for theophylline
[5] = designed as: ON switch for flavin mononucleotide, no ligand
[6] = ligand present: flavin mononucleotide, designed as: ON switch for flavin mononucleotide
[7] = designed as: ON switch for tryptophan, no ligand
[8] = ligand present: tryptophan, designed as: ON switch for tryptophan
[9] = designed as: OFF switch for tryptophan, no ligand
[10] = ligand present: tryptophan, designed as: OFF switch for tryptophan

| Sequence | apparent Kd [1] [nM] | apparent Kd [2] [nM] | apparent Kd [5] [nM] | apparent Kd [6] [nM] | further results |
| --- | --- | --- | --- | --- | --- |
| ACCAGGCAAGGAUAUGGUUCUGUAAACAUGAGGAUCACCCAUGUAUUUAAUUCAUGUUGGCCAGAAGGUGCUUUCG | 14.8 | 13.3 |  |  |  |
| UCAUUGAGAGUCAUCCAGCGUUAAUGGGAUACCAGAGUUCUUUUACUCCCUUGGCAGCCCGGAACAUGAGGAUCACCCAUGUCUG |  |  |  |  | apparent Kd [3]: 34.9 nM; apparent Kd [4]: 80.8 nM |
| UCUCAUAUGGAAGGAUAUCAUACCUUGUCGAGAUGAGAAGGUCCGUAUGGACAUAACAUGAGGAUCACCCAUGUUUCUUGUGUU |  |  | 188 | 128 |  |
| GGACAAGAAGAGAAGGGCUUACCAAACCUCAACAUGAGGAUCACCCAUGUCAAAGUGGAAGCAUAGCAGGAUAUCUAACAGCGC | 8.09 | 7.72 |  |  |  |
| UCGCGUCUAGCUCAGGAUAUUGUGCCUGAUACAUGAGGAUCACCCAUGUCCUAAGUGCAAACCAACAAGAAGGGAGCUAAGCAUGU |  |  | 13.9 | 13.2 |  |
| AGAACCCAGUAAGGAUAUGAUGAGUCUAUACAACAUGAGGAUCACCCAUGUCCGAGGAAACUAGAUCAGAAGGUACAAGAAAAG |  |  | 73.8 | 17.6 |  |
| CAGGUUCGUACAGGAUAUGGUUACAUGAGGAUCACCCAUGUGCGGUGAGCUGAUUAGUGCACAGUCCAGAAGGGUAGGAUAACA |  |  | 852 | 684 |  |
| ACUGCGCACGGGCUCCACAUGAGGAUCACCCAUGUUGAACUGAGAAGGGAAAGAAGAAACUACAUUCAGGAUAUCAUUUCACCA | 44.5 | 46.6 |  |  |  |
| UGAUCUGGCGGAGGAUAUAUGCCAGUAAAACUGAUAGAAGGCCGUGAUAUAACAUGAGGAUCACCCAUGUGAGCUCCUUAGCGA | 20.5 | 18.1 |  |  |  |
| UCUAACAUGAGGAUCACCCAUGUACCGUCCCGAGGACCGGUACGGCCGCCACUCGUCUUGCUAAAACUGAAGUGAUCACAAGCCU |  |  |  |  | apparent Kd [7]: 20.2 nM; apparent Kd [8]: 30.8 nM |
| GUGCACAUGAGGAUCACCCAUGUCUGUGUAUUCCUGCUACCAGAGGAUAUGGCGUGCGUAGCUUACCAGAAGGCUGGUUGUAUC | 30 | 13.4 |  |  |  |
| GCUCGAGGGCAAGGAUAUAGGGAGAAACAACGCCUAGAAGGUGCACACAUGAGGAUCACCCAUGUUUCUCUAUGACGGAUCAUC | 18.1 | 17.3 |  |  |  |
| AGACAAAAGGAGAAGGAGGUAAAGAUAUAAAGGUGAAGUAAUGGACAUGAGGAUCACCCAUGUACCUAGGAUAUCCAGGGCGAU | 26.8 | 33.6 |  |  |  |
| UCGGUGUAAGAGAAGGAAGUGUUCGCAGGCCAAGGCUCAUUGGCUACAUGAGGAUCACCCAUGUCUUAGGAUAUCUGCGCUCCG |  |  | 45.6 | 16.7 |  |
| UAGCGAUCUCGUUAAAGGAUCCCAUUUGAUACCAGAGAACUUUGCCUCCCUUGGCAGCAAGUGACAUGAGGAUCACCCAUGUUGA |  |  |  |  | apparent Kd [3]: 16.2 nM; apparent Kd [4]: 23.9 nM |
| CGAACUAGCUAGAAGGAACAGGCGACUAAAGUGUUAGGAUAUAGGCGUAUGUGCAGACAUGAGGAUCACCCAUGUGUCGAAUUU | 17.8 | 14.7 |  |  |  |
| UAUUAGUUAGAGAAGGUCCUUAGGCCGCGUAAGGAAGGAUAUCUGCAUCACGGGCCUCUGGCAACAUGAGGAUCACCCAUGUGG | 96.8 | 156 |  |  |  |
| UUACUACAUGAGGAUCACCCAUGUGAAAAUUAAACGAAAAGUUAGGAUAUGAAUGGAAAUGCACCUCAGAAGGAACGCGACAAG |  |  | 18.4 | 16.9 |  |
| UGGCCAGAACCUUUUGUGGCCACAUGAGGAUCACCCAUGUGCGAGGAUAUCCCAUCCGGUCCGGCGGAGAAGGCGCGUAUCGGC |  |  | 34.4 | 30.1 |  |
| GCAUUAACAAAGGAUAUGCAUUUCGUCAAUGUAGCAGAAGGUUGUACAUGAGGAUCACCCAUGUGUGAUCGAAC | 26 | 56.6 |  |  |  |
| AUGAGAUGAGGAUAUACUGGGUCCGCAUUAGAAACUUAUCAACAUGAGGAUCACCCAUGUAGAAGGCAUGUGAG | 25.4 | 83.2 |  |  |  |
| GCCAAGCAGGGAGGAUAUACAGGCAAUAAGUGAUUAGAAGAACAAAACAUGAGGAUCACCCAUGUGAAGAAGGCCCAUUCGGAA | 12.1 | 10.9 |  |  |  |
| GUGGGCUAGGAGAAGGACGAUCGAAGCCAUAUCGUAGGAUAUCCAUUAAGAUCCCGGACAUGAGGAUCACCCAUGUGGUGAUAG | 676 | 414 |  |  |  |
| UAGUAUGGCACAGGAUAUACAAUUAAUAUGCGGGUAGAAGGGUGGUAUCGACAUGAGGAUCACCCAUGUUAGGAAGAAACACAC |  |  | 134 | 78.2 |  |
| GGGUUACACACAUGAGGAUCACCCAUGUUUGCGUGGGCGGGCAGAAGGAGAACCGGAUUACACUUCUAGGAUAUGCAGAUGAUC |  |  | 23.6 | 28.2 |  |
| CGGCAGAAAGUGAGGAUAUCGGUUGUAUGAGGAGACGAGAAGGCACAUGAGGAUCACCCAUGUUAGUAGUCCAC | 9.54 | 8.8 |  |  |  |
| AGAUUUGCAGGAUAUACCGGUACAAACAUGAGGAUCACCCAUGUAACGCAUGGUCAGUGAGUAGAAGGGCACGUAG | 31.4 | 24 |  |  |  |

| Sequence | apparent Kd [1] [nM] | apparent Kd [2] [nM] | apparent Kd [5] [nM] | apparent Kd [6] [nM] | further results |
| --- | --- | --- | --- | --- | --- |
| GCGAGGAGGCAGAAGGACUAAAACACGCUACAAGUAGGAUAUGCAUCCUGCACACAUGAGGAUCACCCAUGUAGAUCCUAUCGC | 78 | 151 |  |  |  |
| GCGACACUCACGGCCGCCACUGAUUAGCCCAGUAUGGAGCCCACACAUGAGGAUCACCCAUGUCACAGGACCGGGUGGGUCUAUU |  |  |  |  | apparent Kd [7]: 25.8 nM; apparent Kd [8]: 26.8 nM |
| GUCUGGUCAGGAUAUUCGAGGUGUAACAUGAGGAUCACCCAUGUUUCUUAGCUAGAGGCCGAAGAAGGGACGGGUA | 11.4 | 10.1 |  |  |  |
| ACCGUAUGGGAGAAGGAACUAUGUUAGACAUGAGGAUCACCCAUGUUCCAGAAUGUAGGGCUCAGUUAGGAUAUCCAAUUCAGA | 11.1 | 21.8 |  |  |  |
| GACGAACAUGAGGAUCACCCAUGUUAACCGAUCACCACGUUCAGAAGGAGGGACAUAACGAGCACCUAGGAUAUGACCAAACAC |  |  | 24.2 | 14.1 |  |
| ACAUGAGGAUCACCCAUGUAAACAAGGUUGGAGACCCGCAAUGAGGAUAUCAUAAAGAAACCCAAUGAGAAGGCAUGAUCACAA |  |  | 22.3 | 17.2 |  |
| AUAACUGCAGGAUAUACAGGAACGCCUAGAAGGAUCCUGGAACAUGAGGAUCACCCAUGUAGAAGGGCACGUUU | 12.3 | 14.4 |  |  |  |
| GCCAAGCUCUAAGGAUAUGUUCACACCGGUGAGACAGAAGGUAGUAGUGUACUGCACAUGAGGAUCACCCAUGUAAACGGAUAA |  |  | 64.2 | 14.9 |  |
| AAGUCGCAAGGAUAUACAGUAAGGGUUCGGAUGGGAAGCUUACAUGAGGAUCACCCAUGUAGAAGGUGCAUUCA | 26.9 | 31.4 |  |  |  |
| CGAGUCUUAUAGAAGGUAGACAUGAGGAUCACCCAUGUACUGGCAACGAAUAGUCGUAGUACACCUAAGGAUAUAUGGGAUGAG |  |  | 74.7 | 52.3 |  |
| AUAUAAUCAGGAUAUACAUGUUUCUUUAACACCGAGGCCGUACAUGAGGAUCACCCAUGUAGAAGGGAUUGCGG | 6.95 | 6.32 |  |  |  |
| GUCAACACAGUAGGAUAUCCAAUGCGUAAGCUCGGAGAAGGACUUAACUAGCAGUUUGAUCGACAUGAGGAUCACCCAUGUAAU | 11.3 | 9.96 |  |  |  |
| GCUUUAUUAGGAUAUGUAACCGUUAACAUGAGGAUCACCCAUGUUGAUUCUCAAGAGACCACAGAAGGAAUAAAAG | 289 | 240 |  |  |  |
| AGUCCUCUGUACCCUGAUGCCCUCACUUUACGAGGACCGGUACGGCCGCCACUCGAAUCCCAACAUGAGGAUCACCCAUGUCGAC |  |  |  |  | apparent Kd [9]: 34.8 nM; apparent Kd [10]: 39.7 nM |
| AGCCCACAUGAGGAUCACCCAUGUACUUGGUCCUCAGGAUAUCUAGUUCCAUAUUACAAAAGAGAAGGGAGGAUUG |  |  | 110 | 14.6 |  |
| GCAGGACAUGAGGAUCACCCAUGUGAUACUAUGACAGGAUAUGAUUGAAAACUUACUAGAACAGAAGGGUCGUGUA |  |  | 94.3 | 34.5 |  |
| UCCGGCGUUGACUAGGAUAUACGGAGGGUAACAUGAGGAUCACCCAUGUAAAGAACUAAAACAGCGUAGAAGGAGUCCAAAGCGAC |  |  | 28 | 19.1 |  |
| GCGGUACAUGAGGAUCACCCAUGUGAUUUAACAGGUUUCAUCAGAAGGACUCACGGUUUGCGACAGUAGGAUAUGAAGGGUAAG |  |  | 34.6 | 24.6 |  |
| GCAAUUUGACGAGGAUAUGGUCUAUUUUUUUACCCAGAAGGCGUCGCCCACAUGAGGAUCACCCAUGUUCAUGGAUAGGAAAUA | 11.9 |  |  |  |  |
| GUGUGGCGCUCAGGAUAUAGAAGGUCGCUAGUUCUAGAAGGGAGCAACGAGGUACCACAUGAGGAUCACCCAUGUUUGGUUGAC | 15.4 | 13.3 |  |  |  |
| UUACACAUGAGGAUCACCCAUGUCUGGGAGCGAGGACCGGUACGGCCGCCACUCGAAUUGUCAGGGCUAUGCCGGACGAUGCAUC |  |  |  |  | apparent Kd [7]: 17.1 nM; apparent Kd [8]: 21.1 nM |
| ACCUUACAUGAGGAUCACCCAUGUCGUGAUACCAGAAACCACGUAUUCCCUUGGCAGCACACCCGUGAUGAGAUUGUCGGUUUUG |  |  |  |  | apparent Kd (designed as: ON switch for theophylline, no ligand): 57.4 nM; apparent Kd (ligand present: theophylline, designed as: ON switch for theophylline): 88 nM |
| GUUCCCUCACAGAAGGAGUGUGUUAGUUGCACAUGAGGAUCACCCAUGUAAUAAACACGUGGCCACUAGGAUAUGUUAAACUGC |  |  | 12.9 | 10.8 |  |
| AUAUCUUCCACGGCCGCCACUGAAUGGUGCCCAAGGUCGAUCGCAGACAUGAGGAUCACCCAUGUCAGGACCGGGUGGUACUACG |  |  |  |  | apparent Kd [9]: 14.7 nM; apparent Kd [10]: 33 nM |
| CUCGUUUAAGAGGAUAUUUCGUCCGCUCUCGGGAAAGAAGGCUUGACAUGAGGAUCACCCAUGUAUACGUUGGA | 9.46 | 13.9 |  |  |  |
| CACCUUCGUCAAGGAUAUGCGUAAUGUAUAAUCGCAGAAGGUGACGCGAUCUUCAUAACAUGAGGAUCACCCAUGUGGUGAACU | 436 | 312 |  |  |  |
| UUAGUGAUACUAGGAUAUAGGUAAGACUCUUAACUAGAAGGAGUAGGGACGAAUACAUGAGGAUCACCCAUGUGAUUCUGGUUG | 21.6 | 26.3 |  |  |  |
